Measurements: ChEMBL document CHEMBL1212693, “Dorsomorphin inhibits BMP signals required for embryogenesis and iron metabolism” (Nat Chem Biol, 2008)
pIC50: −log10 of the molar value. Calls of active or inactive are those of the source. No cut-off for these calls is given here.

Tests used:
Mus musculus [1] = species on record: Mus musculus; assay: Inhibition of activin receptor-mediated Smad-2 phosphorylation in activin-stimulated mouse PASMC at => 10 uM treated 30 mins before activin challenge measured after 30 mins by immunoblot analysis
Outline: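 PASMCs serum-starved 24 h (0.5% FCS RPMI) were pretreated 30 min with compound at 0.1–20 µM or vehicle. They were then stimulated 30 min with recombinant TGF-β1 or activin A. Phospho-SMAD2 was detected by immunoblot of SDS lysates, and phosphorimager quantification was used.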

Danio rerio [2] = assay: Inhibition of iron-dextran conjugate-induced Smad-5 phosphorylation in zebrafish at 23 ug/g, iv after 1 hr relative to control; type: functional
Mus musculus [3] = species on record: Mus musculus; assay: Inhibition of BMPR1-mediated Smad-8 phosphorylation in BMP6-stimulated mouse BMPR2 deficient PASMC at 4 uM treated 30 mins before BMP6 measured after 30 mins by immunoblot analysis
Danio rerio [4] = species on record: Danio rerio; assay: Inhibition of BMPR1 in zebrafish assessed as penetrance of mild embryonic axis dorsalization at 10 uM treated continuously from 8 hrs post-fertilization measured at 48 hrs; design: scale not given: the % may be the effect or the level left
Outline: (§1)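 Compound added at the stated times and concentrations. Gross morphology scored visually at up to 48 h.p.f. for dorsalization of the embryonic axis.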

Danio rerio [5] = species on record: Danio rerio; assay: Inhibition of BMPR1 in zebrafish assessed as penetrance of moderate embryonic axis dorsalization at 10 uM treated at 4 to 8 hrs post-fertilization measured at 48 hrs; design: scale not given: the % may be the effect or the level left; outline: as §1
Danio rerio [6] = species on record: Danio rerio; assay: Inhibition of BMPR1 in zebrafish assessed as severity of embryonic axis dorsalization at 10 uM treated continuously from 6 hrs post-fertilization measured at 48 hrs; design: scale not given: the % may be the effect or the level left
Danio rerio [7] = species on record: Danio rerio; assay: Inhibition of BMPR1 in zebrafish assessed as penetrance of moderate embryonic axis dorsalization at 1 uM treated at 3 hrs post-fertilization measured at 48 hrs; design: scale not given: the % may be the effect or the level left; outline: as §1
[8] = molecular target: Vascular endothelial growth factor receptor 2 (Danio rerio) (UniProt Q5GIT4); assay: Inhibition of KDR in zebrafish assessed as embryonic axis dorsalization at 10 uM treated occasionally at 6 to 8 hrs post-fertilization measured at 48 hrs
Outline: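 Newly fertilised WT zebrafish eggs were arrayed in triplicate in E3 buffer and kept at 28.5 °C. Compound (10 µM) was added at 6–8 h.p.f. Gross morphology was inspected visually for dorsalisation or ventralisation of the embryonic axis, with photographs at 36–48 h.p.f.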

Danio rerio [9] = species on record: Danio rerio; assay: Inhibition of BMPR1 in zebrafish assessed as penetrance of normal embryonic axis dorsalization at 10 uM treated continuously from 10 hrs post-fertilization measured at 48 hrs; design: scale not given: the % may be the effect or the level left
Danio rerio [10] = species on record: Danio rerio; assay: Inhibition of BMPR1 in zebrafish assessed as severity of embryonic axis dorsalization at 10 uM treated continuously from 10 hrs post-fertilization measured at 48 hrs; design: scale not given: the % may be the effect or the level left
Danio rerio [11] = species on record: Danio rerio; assay: Inhibition of BMPR1 in zebrafish assessed as penetrance of normal embryonic axis dorsalization at 0.2 uM treated at 3 hrs post-fertilization measured at 48 hrs; design: scale not given: the % may be the effect or the level left
Mus musculus [12] = species on record: Mus musculus; assay: Inhibition of BMPR1-mediated Smad-8 phosphorylation in BMP4-stimulated mouse BMPR2 deficient PASMC at 4 uM treated 30 mins before BMP4 measured after 30 mins by immunoblot analysis
Mus musculus [13] = species on record: Mus musculus; assay: Inhibition of BMPR1-mediated Smad-5 phosphorylation in BMP4-stimulated mouse BMPR2 deficient PASMC at 4 uM treated 30 mins before BMP4 challenge measured after 30 mins by immunoblot analysis
Danio rerio [14] = assay: Inhibition of iron-dextran conjugate-induced Smad-8 phosphorylation in zebrafish at 23 ug/g, iv after 1 hr relative to control; type: functional
Danio rerio [15] = species on record: Danio rerio; assay: Inhibition of BMPR1 in zebrafish assessed as severity of embryonic axis dorsalization at 10 uM treated continuously from 4 hrs post-fertilization measured after 48 hrs; design: scale not given: the % may be the effect or the level left
Danio rerio [16] = species on record: Danio rerio; assay: Inhibition of BMPR1 in zebrafish assessed as severity of embryonic axis dorsalization at 1 uM treated at 3 hrs post-fertilization measured at 48 hrs; design: scale not given: the % may be the effect or the level left
Danio rerio [17] = species on record: Danio rerio; assay: Inhibition of BMPR1 in zebrafish assessed as penetrance of mild embryonic axis dorsalization at 1 uM treated at 3 hrs post-fertilization measured at 48 hrs; design: scale not given: the % may be the effect or the level left; outline: as §1
Danio rerio [18] = species on record: Danio rerio; assay: Inhibition of AMPK in zebrafish assessed as embryonic axis dorsalization at 10 uM treated at 3 hrs post-fertilization measured at 48 hrs; design: scale not given: the % may be the effect or the level left
Danio rerio [19] = species on record: Danio rerio; assay: Inhibition of BMPR1 in zebrafish assessed as penetrance of moderate embryonic axis dorsalization at 10 uM treated continuously from 4 hrs post-fertilization measured after 48 hrs; design: scale not given: the % may be the effect or the level left; outline: as §1
[20] = (§2) Inhibition of BMPR1-mediated Smad-8 phosphorylation in BMP4-stimulated mouse PASMC treated 30 mins before BMP4 challenge measured after 30 mins by immunoblot analysis
Outline: (§3)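 Mouse PASMCs were held 24 h in RPMI with 0.5% FCS. They were preincubated 30 min with test agent, noggin or vehicle, then exposed to recombinant BMP4 for 30 min. SDS lysates were immunoblotted for phospho-SMAD1/5/8 and bands quantified by phosphorimager. Dose-dependence was fitted as a Hill plot.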

Mus musculus [21] = species on record: Mus musculus; assay: as §2; outline: as §3
Danio rerio [22] = species on record: Danio rerio; assay: Inhibition of BMPR1 in zebrafish assessed as severity of embryonic axis dorsalization at 10 uM treated at 2 to 8 hrs post-fertilization measured at 48 hrs; design: scale not given: the % may be the effect or the level left
Danio rerio [23] = species on record: Danio rerio; assay: Inhibition of BMPR1 in zebrafish assessed as penetrance of mild embryonic axis dorsalization at 0.5 uM treated at 3 hrs post-fertilization measured at 48 hrs; design: scale not given: the % may be the effect or the level left; outline: as §1
Mus musculus [24] = species on record: Mus musculus; assay: Inhibition of ALK6-mediated Smad-8 phosphorylation in BMPR2 deficient mouse PASMC at 10 uM by immunoblot analysis
Outline: (§4)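 BMPR-II–deficient mouse PASMCs (RPMI, 10% FBS) transiently transfected with constitutively active ALK2, ALK3 or ALK6 cDNA, or plasmid-only control. Incubated with or without compound (10 µM). Extracts lysed in SDS buffer, run on SDS-PAGE and immunoblotted for phospho-SMAD1/5/8; quantitated by phosphorimager.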

Danio rerio [25] = species on record: Danio rerio; assay: Inhibition of BMPR1 in zebrafish assessed as penetrance of moderate embryonic axis dorsalization at 10 uM treated at 2 to 4 hrs post-fertilization measured at 48 hrs; design: scale not given: the % may be the effect or the level left; outline: as §1
Mus musculus [26] = species on record: Mus musculus; assay: Inhibition of ALK6-mediated Smad-5 phosphorylation in BMPR2 deficient mouse PASMC at 10 uM by immunoblot analysis; outline: as §4
Hep 3B2 = assay: Inhibition of hepcidin mRNA expression in human Hep3B cells at 4 uM […] by qRT-PCR analysis; type: functional; settings: 0.5 h
Danio rerio [27] = species on record: Danio rerio; assay: Inhibition of BMPR1 in zebrafish assessed as penetrance of normal embryonic axis dorsalization at 5 uM treated at 3 hrs post-fertilization measured at 48 hrs; design: scale not given: the % may be the effect or the level left
Danio rerio [28] = species on record: Danio rerio; assay: Inhibition of BMPR1 in zebrafish assessed as severity of embryonic axis dorsalization at 10 uM treated at 3 hrs post-fertilization measured at 48 hrs; design: scale not given: the % may be the effect or the level left
Mus musculus [29] = assay: Inhibition of iron-dextran conjugate-induced hepcidin mRNA expression in C57BL/6 mouse at 10 mg/kg, iv after 6 hrs by qRT-PCR analysis; type: functional, organism-based; design: dose 10 mg/kg
Mus musculus [30] = species on record: Mus musculus; assay: Inhibition of BMPR1-mediated Smad-5 phosphorylation in BMP4-stimulated mouse PASMC at 100 to 200 ng/ml treated 30 mins before BMP4 challenge measured after 30 mins by immunoblot analysis; outline: as §3
Danio rerio [31] = species on record: Danio rerio; assay: Inhibition of BMPR1 in zebrafish assessed as severity of embryonic axis dorsalization at 0.5 uM treated at 3 hrs post-fertilization measured at 48 hrs; design: scale not given: the % may be the effect or the level left

Sequence of Vascular endothelial growth factor receptor 2 (Danio rerio) (Q5GIT4 whole entry): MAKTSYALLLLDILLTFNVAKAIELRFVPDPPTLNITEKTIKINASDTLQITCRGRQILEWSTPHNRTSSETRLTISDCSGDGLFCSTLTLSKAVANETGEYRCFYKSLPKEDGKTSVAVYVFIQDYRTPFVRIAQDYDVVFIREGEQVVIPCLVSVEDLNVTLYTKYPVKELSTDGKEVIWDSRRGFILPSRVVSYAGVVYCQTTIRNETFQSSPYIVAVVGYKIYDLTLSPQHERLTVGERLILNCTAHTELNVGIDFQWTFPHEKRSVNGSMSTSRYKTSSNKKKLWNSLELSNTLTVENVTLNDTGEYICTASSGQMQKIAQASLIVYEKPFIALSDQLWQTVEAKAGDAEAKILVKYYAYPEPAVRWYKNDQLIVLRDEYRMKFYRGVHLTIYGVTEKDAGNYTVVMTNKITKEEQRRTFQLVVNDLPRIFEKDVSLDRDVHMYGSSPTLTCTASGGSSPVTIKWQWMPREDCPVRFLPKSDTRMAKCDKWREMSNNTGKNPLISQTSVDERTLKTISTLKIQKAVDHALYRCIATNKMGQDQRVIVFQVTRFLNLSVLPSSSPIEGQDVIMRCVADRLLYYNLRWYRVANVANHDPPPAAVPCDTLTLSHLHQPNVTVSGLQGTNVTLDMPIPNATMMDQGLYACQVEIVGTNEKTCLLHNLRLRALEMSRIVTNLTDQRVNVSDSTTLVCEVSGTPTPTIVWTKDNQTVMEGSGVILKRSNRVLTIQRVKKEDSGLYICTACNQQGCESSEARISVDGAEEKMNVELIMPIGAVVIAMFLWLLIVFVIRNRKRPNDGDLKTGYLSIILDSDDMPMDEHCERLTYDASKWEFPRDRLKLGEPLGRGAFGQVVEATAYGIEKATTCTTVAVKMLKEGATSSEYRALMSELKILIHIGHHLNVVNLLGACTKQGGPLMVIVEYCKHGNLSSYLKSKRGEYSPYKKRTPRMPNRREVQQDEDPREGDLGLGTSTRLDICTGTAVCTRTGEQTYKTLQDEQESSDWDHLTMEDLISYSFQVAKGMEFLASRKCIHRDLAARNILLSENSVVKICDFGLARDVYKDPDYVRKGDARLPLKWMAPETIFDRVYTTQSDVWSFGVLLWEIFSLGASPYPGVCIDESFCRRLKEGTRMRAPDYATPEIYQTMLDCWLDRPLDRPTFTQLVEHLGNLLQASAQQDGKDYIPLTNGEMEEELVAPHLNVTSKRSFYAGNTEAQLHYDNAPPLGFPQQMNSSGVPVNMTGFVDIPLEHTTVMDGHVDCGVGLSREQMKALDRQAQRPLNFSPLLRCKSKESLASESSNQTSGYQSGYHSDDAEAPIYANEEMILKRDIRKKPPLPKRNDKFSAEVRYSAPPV

For `c1cc(-c2cnn3cc(-c4ccc(OCCN5CCCCC5)cc4)cnc23)ccn1` [DORSOMORPHIN], the inhibition (Mus musculus [1]) was “Active”, the “fold change (FC)” value (Danio rerio [2]) was 3 and the inhibition (Mus musculus [3]) was “Active”. The Activity (Danio rerio [4]) was 85%, the Activity (Danio rerio [5]) was 35% and the Activity (Danio rerio [6]) was 0%. For the same compound, the Activity (Danio rerio [7]) was 0%, the inhibition [8] was “inactive” and the Activity (Danio rerio [9]) was 100%. For the same compound, the Activity (Danio rerio [10]) was 0%, the Activity (Danio rerio [11]) was 100% and the inhibition (Mus musculus [12]) was “Active”. For the same compound, the inhibition (Mus musculus [13]) was “Active”, the “fold change (FC)” value (Danio rerio [14]) was 3 and the Activity (Danio rerio [15]) was 0%. For the same compound, the Activity (Danio rerio [16]) was 0%, the Activity (Danio rerio [17]) was 0% and the Activity (Danio rerio [18]) was 100%. For the same compound, the Activity (Danio rerio [19]) was 100%, the pIC50 [20] was 6.33 and the inhibition (Mus musculus [21]) was “Dose-dependent effect”. The Activity (Danio rerio [22]) was 100%, the Activity (Danio rerio [23]) was 0% and the inhibition (Mus musculus [24]) was “Active”. The Activity (Danio rerio [25]) was 90%, the inhibition (Mus musculus [26]) was “Active” and the inhibition at 4 µM (Hep 3B2) was 27%. For the same compound, the Activity (Danio rerio [27]) was 81%, the Activity (Danio rerio [28]) was 100% and the inhibition (Mus musculus [29]) was “Active”. For the same compound, the inhibition (Mus musculus [30]) was “Active” and the Activity (Danio rerio [31]) was 0%.
